TNAP act mid DEA – human TNAP enzyme activators, primary screen, biochemical, luminescent, intermediate phosphate acceptor level; AID 813, 2007; activation factor at 20 µM; purified TNAP, CDP-star luminescence, 100 mM DEA, 30 min; hits give high values; scale: 0 levamisole-inhibited, 1 vehicle-only enzyme; 64,000 tested, under 10 active; Alkaline phosphatase, tissue-nonspecific isozyme (Homo sapiens), P05186;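 active = activation factor of at least 2 at 20 µM, relative to controls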
Target sequence (P05186 whole entry, looked up): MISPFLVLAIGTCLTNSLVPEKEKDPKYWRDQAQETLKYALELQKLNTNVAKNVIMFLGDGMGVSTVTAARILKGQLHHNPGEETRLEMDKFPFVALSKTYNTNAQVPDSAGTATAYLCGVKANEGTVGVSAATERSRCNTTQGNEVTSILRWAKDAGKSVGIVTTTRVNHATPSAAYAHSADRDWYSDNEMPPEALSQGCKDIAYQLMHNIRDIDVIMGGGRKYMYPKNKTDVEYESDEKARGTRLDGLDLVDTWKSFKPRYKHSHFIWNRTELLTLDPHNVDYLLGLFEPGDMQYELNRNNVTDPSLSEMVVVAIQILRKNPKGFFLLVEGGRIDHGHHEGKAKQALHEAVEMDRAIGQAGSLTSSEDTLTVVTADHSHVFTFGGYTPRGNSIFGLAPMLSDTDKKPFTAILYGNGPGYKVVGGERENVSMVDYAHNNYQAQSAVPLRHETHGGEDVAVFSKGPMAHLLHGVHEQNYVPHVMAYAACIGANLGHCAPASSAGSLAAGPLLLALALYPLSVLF
PMK inhibit – S. pneumoniae PMK inhibitors, primary screen, biochemical, mevalonate pathway, pilot trial included; phosphomevalonate kinase (Streptococcus pneumoniae D39); purified PMK, PK/LDH-coupled NADH absorbance 340 nm; inhibition, % at 10 µM; 0.49% of 65,000 active; AID 539, 2006;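 active = top-ranked compounds by inhibition in the single 10 µM screen, taking a fixed number of the strongest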;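 note: 0% = full reaction with DMSO carrier and 100% = background rate without enzyme reaction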
DPM-DC inhibit – S. pneumoniae DPM-DC inhibitors, primary screen, biochemical, PK/LDH-coupled NADH fluorescence; diphosphomevalonate decarboxylase (Streptococcus pneumoniae D39); purified DPM-DC; calls only at 10 µM; 0.49% of 65,000 active;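 active = the 320 compounds with the highest percent inhibition in the single-dose primary screen, excluding strongly autofluorescent ones, cut at about 32% in these data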;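 note: kinetic rate of NADH fluorescence loss reporting ADP formed by the decarboxylase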
E coli RNAP – E. coli RNAP inhibitors, biochemical; DNA-directed RNA polymerase subunit beta (Escherichia coli (strain K12)), P0A8V2; E. coli RNA polymerase, fluorescence transcription assay; inhibition, %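 (tested at 10 µM)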; 0.2% of 62,000 active; AID 559, 2006; in the data active = inhibition above about 20%;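 note: 0% = enzyme without compound and 100% = no enzyme blank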
MK inhibit – S. pneumoniae MK inhibitors, primary screen, biochemical, PK/LDH-coupled NADH absorbance; purified MK, PK/LDH-coupled NADH absorbance 340 nm; inhibition, % at 10 µM; 0.48% of 65,000 active;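 active = ranked among the strongest by inhibition in the single 10 µM screen, a fixed top-ranked set picked for dose follow-up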
AP ELISA ortho – alternative complement pathway inhibitors, primary screen, biochemical, ELISA, human serum, orthogonally pooled compounds. LPS-coated ELISA, C3 deposition; tested in compound mixtures. inhibition, % at 5 µM. 0.08% of 62,000 active;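 active = inhibition above 30% in each of the two pooled mixtures holding the compound, so the lower value exceeds 30%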;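 note: 0% = serum in Mg-EGTA without compound and 100% = EDTA serum blank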
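Test system – human serum alternative complement pathway, C3 deposition on LPS-coated wells · Buffer or medium – diluted human serum in Mg2+-EGTA GVB++ · Compound dosing – 5 µM each compound, pools of ten, 50 µM per pool · Schedule – 1 h serum-compound exposure at 37 °C · Measured by – Anti-C3 ELISA, OD 450 nm · Read-out basis – percent inhibition of C3 deposition onto LPS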
* = called active by the depositor; i = inactive; / = no result given; + = active, no number. Rows were chosen to be rich in hits. Some 1.5% of all compounds tested hit in one or more screens of this group.

SMILES	TNAP act mid DEA	PMK inhibit	DPM-DC inhibit	E coli RNAP	MK inhibit	AP ELISA ortho
COc1cccc(CNC(=O)C2CCCN(S(C)(=O)=O)C2)c1 (stereo not drawn)	1	0.0	i	3.5	8.0	11.0
COc1ccc(-c2cc(NCc3ccccn3)n3ncnc3n2)cc1	2*	0.0	i	8.9	7.0	10.8
CCOC(=O)CSc1cc(=O)n(C)c2cc(Cl)ccc12	1	3.0	+	6.8	13.0	17.6
CC(C)Oc1ccc(C2CC(=O)NC3=C2C(=O)CCC3)cc1 (stereo not drawn)	0.9	14.0	i	22.5*	5.0	8.1
COc1cccc(C(=O)N2CCN(C(=O)c3cccs3)CC2)c1OC	0.9	7.0	i	9.7	8.0	8.3
O=C(c1ccccc1F)N(Cc1ccc(F)cc1)C1CCS(=O)(=O)C1 (stereo not drawn)	0.9	13.0	i	9.1	15.0	9.3
COc1ccc(S(=O)(=O)NCCSCc2cccs2)cc1	0.8	24.0	i	4.1	14.0	22.4
O=C(CSc1nc2ccccc2[nH]1)Nc1ccccc1N1CCOCC1	0.9	1.0	i	9.6	4.0	10.0
COCCn1nnnc1CN(Cc1cccnc1)Cc1cc2cc(OC)ccc2[nH]c1=O	0.9	13.0	+	5.6	0.0	12.7
COc1ccc(CN2CCN(c3ncccn3)CC2)c(OC)c1	1	16.0	i	0.6	49.0*	4.6
CN1CCc2c(sc3c2c(=O)n(-c2ccccc2)c2nnc(SCc4ccc(F)cc4)n32)C1	0.9	+	i	-1.3	3.0	7.8
Cc1nc2cc(NC(=O)NCc3ccco3)ccc2n1C	0.9	8.0	+	1.8	10.0	15.0
COCCCn1cnc2c(c1=O)c1nc3ccccc3nc1n2CCc1ccccc1	0.9	0.0	/	-9.5	3.0	7.8
COc1ccc(NC2CC(=O)NC2=O)cc1 (stereo not drawn)	0.9	26.0*	i	0.3	0.0	9.8
COc1ccc(-c2nnc(SCc3nnc(-c4ccc(Cl)cc4)o3)n2-c2ccccc2)cc1	1	8.0	i	-2.9	8.0	-14.4
CC(OC(=O)c1ccccc1NCc1ccco1)C(=O)Nc1ncc(Cl)cc1Cl (stereo not drawn)	0.9	0.0	/	-2.3	3.0	-2.2
CCOC(=O)C1CCN(C(=O)Cc2ccc(OC)c(OC)c2)CC1	0.9	22.0	i	2.1	2.0	15.6
Cc1ccc(Cl)cc1N1CCN(Cc2nnnn2C2CCCCC2)CC1	0.8	25.0*	i	3.5	0.0	0.1
N#Cc1cc2c(nc1SCc1cccnc1)CCCCC2	0.9	0.0	i	10.6	8.0	16.1
CCOC(=O)N1CCN(C(=O)CN(Cc2ccccc2)S(=O)(=O)c2ccc(OC)c(C)c2)CC1	1	0.0	i	3.8	+	-8.0
CC1CCN(CCCNC(=O)c2n[nH]c(=O)c3ccccc23)CC1	0.9	0.0	i	4.6	2.0	4.8
O=C1CN(C(=O)COC(=O)C2=COCCO2)c2ccccc2N1	1	23.0	i	-0.5	56.0*	14.2
CCOC(=O)C(C)Oc1ccc2c(C)cc(=O)oc2c1C(C)=O (stereo not drawn)	0.9	8.0	i	13.9	4.0	/
c1ccc(N2CCN(Cc3nnnn3C3CCCCC3)CC2)cc1	0.9	13.0	i	/	8.0	/
CC(CCc1ccccc1)NC(=O)CSc1nc(N)cc(N)n1 (stereo not drawn)	0.9	0.0	i	7.9	4.0	6.5
SMILES	TNAP act mid DEA	PMK inhibit	DPM-DC inhibit	E coli RNAP	MK inhibit	AP ELISA ortho
CC(=O)c1c(C)nc(-c2ccc(Cl)cc2)nc1NC(=O)C(C)C	0.9	0.0	i	4.6	0.0	6.3
c1ccc(-c2cccc(-c3ccccn3)n2)nc1	1.1	19.0	i	-6.2	0.0	12.3
c1ccc(-c2nn3c(-c4ccncc4)nnc3s2)nc1	0.8	0.0	i	/	6.0	20.7
CCN=c1sc(C(=O)NCCc2ccccc2)cc(=O)n1CC	0.9	25.0*	i	4.0	0.0	12.9
CC(CN1CCN(C)CC1)OC(=O)c1ccc(Cl)cc1 (stereo not drawn)	0.9	28.0*	i	0.5	2.0	6.5
COc1cc(CNCc2ccc(OC)c(OC)c2OC)cc(OC)c1	0.9	0.0	i	2.5	51.0*	12.6
CCOC(=O)C1CCCN(Cc2ccccc2OCC)C1 (stereo not drawn)	0.9	0.0	i	8.9	41.0*	4.6
O=C(COC(=O)CCc1c[nH]c(=O)[nH]1)Nc1ccccc1	0.9	25.0*	i	9.4	0.0	-0.4
CCOC(=O)CSc1n[nH]c(-c2ccco2)n1	0.8	13.0	i	5.6	6.0	12.8
COCCOC(=O)c1c(C)oc2ccc(NS(=O)(=O)c3ccc(F)cc3)cc12	1	0.0	+	-8.2	10.0	8.2
COC(=O)c1sccc1NC(=O)c1ccc2c(c1)OCO2	1	0.0	i	1.6	7.0	18.5
O=C1C(=O)N(CCCn2ccnc2)C(c2cccnc2)/C1=C(/O)c1ccc(Cl)cc1 (stereo not drawn)	0.9	12.0	i	6.4	5.0	11.0
Cc1nc(N2CCN(C(=O)c3ccc(Cl)cc3)CC2)c(C#N)c2c1COC(C)(C)C2	0.9	8.0	/	-1.3	2.0	/
CCOC(=O)CC(=O)CSc1nnc2c(n1)[nH]c1ccccc12	0.8	34.0*	i	8.8	0.0	7.7
CCOc1ccc(NCc2nnc(SCC(=O)Nc3cc(C)on3)n2-c2ccc(OC)cc2)cc1	0.9	3.0	i	25.1*	1.0	12.3
CCCOc1ccc(-c2nnn(CC(=O)Nc3cccc(C(=O)OC)c3)n2)cc1	1	26.0*	i	-10.6	2.0	23.4
CCOC(=O)c1c(NC(=O)OC)sc(C(=O)N(CC)CC)c1C	1	0.0	i	0.4	11.0	20.1
CCS(=O)(=O)c1ccc(O)c(NC(=O)Nc2ccccc2)c1	0.9	18.0	i	15.2	42.0*	4.3
CCc1nn(C(C)C(=O)NCCc2ccc(OC)c(OC)c2)c(=O)c2cc3occc3n12 (stereo not drawn)	0.9	26.0*	i	2.4	7.0	1.7
COc1ccc(-c2nnc(SCC#CCO)o2)cc1OC	0.9	10.0	i	3.8	6.0	8.8
CCC1CCCCN1C(=O)CSc1nnc(CNC(=O)COc2ccc(Cl)cc2)o1 (stereo not drawn)	0.9	21.0	i	0.5	0.0	13.5
